According to ChEMBL document CHEMBL5346932, “Structure-activity relationships of actively FhuE transported rifabutin derivatives with potent activity against Acinetobacter baumannii” (Eur J Med Chem, 2023):
≈ marks a conversion by molar mass, not a printed value.

How the values were obtained:
[1] = Drug accumulation in membrane of Acinetobacter baumannii HUMC1 cultured in iron-limited RPMI medium supplemented with 10% FCS measured per 5 ml of culture medium at 0.005 uM incubated for 10 mins by LC-MS/MS analysis; type: ADME, cell membranes
In short: (§1)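 The periplasm was released by cold 0.5 mM MgSO4 shock. Cells were then sonicated and DNase-treated, and a 30000 g spin separated cytoplasm from the membrane pellet. Fractions were quantified by LC-MS/MS against standard curves. Reported as ng per 5 mL; n = 4 in duplicate.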

[2] = Drug accumulation in Acinetobacter baumannii HUMC1 harboring fhuE deletion mutant cultured in iron-rich CAMHB media at 0.5 to 5 uM incubated for 10 mins by LC-MS/MS analysis; type: ADME; conditions: dose 0.5-5 µM
In short: (§2)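 5 mL suspension dosed from DMSO stocks (0.002–5 mM), 10 min at 37 °C, 150 rpm. Cells pelleted, washed in TBS and sucrose buffers, lysed, extracted with formic acid/CH3CN/CH3OH. LC-MS/MS MRM quantification against spiked-matrix standards, caffeine internal standard. Reported as ng per 5 mL suspension; n ≥ 2 independent replicates, mean ± SEM.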

[3] = Drug accumulation in Acinetobacter baumannii HUMC1 harboring fhuE deletion mutant cultured in iron-limited RPMI medium supplemented with 10% FCS at <0.02 uM incubated for 10 mins by LC-MS/MS analysis; type: ADME; conditions: BLD = below limit of detection; in short: as §2
[4] = Drug accumulation in periplasm of Acinetobacter baumannii HUMC1 cultured in iron-limited RPMI medium supplemented with 10% FCS at 0.005 uM incubated for 10 mins by LC-MS/MS analysis; type: ADME, subcellular; in short: as §1
[5] = Drug accumulation in cytoplasm of Acinetobacter baumannii HUMC1 cultured in iron-limited RPMI medium supplemented with 10% FCS at 0.005 uM incubated for 10 mins by LC-MS/MS analysis; type: ADME, subcellular; in short: as §1
[6] = Drug accumulation in Acinetobacter baumannii HUMC1 harboring fhuE deletion mutant cultured in iron-limited RPMI medium supplemented with 10% FCS at 0.5 to 5 uM incubated for 10 mins by LC-MS/MS analysis; type: ADME; conditions: dose 0.5-5 µM; in short: as §2
[7] = Drug accumulation in cytoplasm of Acinetobacter baumannii HUMC1 cultured in iron-limited RPMI medium supplemented with 10% FCS measured per 5 ml of culture medium at 0.005 uM incubated for 10 mins by LC-MS/MS analysis; type: ADME, subcellular; in short: as §1
[8] = Drug accumulation in wild type Acinetobacter baumannii HUMC1 cultured in iron-rich CAMHB media at >=0.05 uM incubated for 10 mins by LC-MS/MS analysis; type: ADME
In short: (§3)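 5 mL of suspension was dosed from DMSO stocks (0.002–5 mM) and shaken at 150 rpm for 10 min at 37 °C. Cells were pelleted, washed, and lysed (sucrose/EDTA). LC-MS/MS MRM quantitation used caffeine-normalized standard curves in spiked lysate. Reported as amount per 5 mL; n≥2 independent replicates.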

[9] = Drug accumulation in Acinetobacter baumannii HUMC1 harboring fhuE deletion mutant cultured in iron-rich CAMHB media at <0.02 uM incubated for 10 mins by LC-MS/MS analysis; type: ADME; conditions: BLD = below limit of detection; in short: as §2
[10] = Drug accumulation in Acinetobacter baumannii HUMC1 cultured in iron-limited RPMI medium supplemented with 10% FCS measured per 5 ml of culture medium at 0.005 uM incubated for 10 mins by LC-MS/MS analysis; type: ADME; in short: as §1
[11] = test system: Staphylococcus aureus; test: Antibacterial activity against Staphylococcus aureus USA300 UAMS-1625 assessed as bacterial growth inhibition incubated for 20 hrs by CLSI based microbroth dilution method; type: functional
In short: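 CLSI broth microdilution in CAMHB against S. aureus USA300 UAMS-1625. Compounds in 2-fold dilution series; inoculum 5×10^5 CFU/mL. Incubated without shaking at 35 °C for 20 h. MIC read visually as the lowest concentration preventing visible growth. Fold changes are relative to the rifabutin MIC.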

[12] = Drug accumulation in periplasm of Acinetobacter baumannii HUMC1 cultured in iron-limited RPMI medium supplemented with 10% FCS measured per 5 ml of culture medium at 0.005 uM incubated for 10 mins by LC-MS/MS analysis; type: ADME, subcellular; in short: as §1
[13] = Drug accumulation in membrane of Acinetobacter baumannii HUMC1 cultured in iron-limited RPMI medium supplemented with 10% FCS at 0.005 uM incubated for 10 mins by LC-MS/MS analysis; type: ADME, cell membranes; in short: as §1
[14] = test system: Acinetobacter baumannii; test: Antibacterial activity against Acinetobacter baumannii HUMC1 cultured in iron-limited RPMI medium supplemented with 10% FCS assessed as inverse MIC incubated for 20 hrs by CLSI based microbroth dilution method; type: functional
In short: (§4)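 CLSI broth microdilution in RPMI 1640 + 10% FCS in place of CAMHB. Compounds in 2-fold dilution series; inoculum 5×10^5 CFU/mL. Plates held static at 35 °C for 20 h. MIC read visually as the lowest concentration with no visible growth. […] is the reciprocal of this MIC.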

[15] = Drug accumulation in wild type Acinetobacter baumannii HUMC1 cultured in iron-limited RPMI medium supplemented with 10% FCS at 0.002 to 0.02 uM incubated for 10 mins by LC-MS/MS analysis; type: ADME; conditions: dose 0.002-0.02 µM; in short: as §3
[16] = test system: Acinetobacter baumannii; test: Antibacterial activity against Acinetobacter baumannii HUMC1 cultured in RPMI 1640 medium supplemented with 10% FCS assessed as bacterial growth inhibition incubated for 20 hrs by CLSI based microbroth dilution method; type: functional; conditions: Acinetobacter baumannii, HUMC1, 20 h, read-out: MIC; in short: as §4
[17] = Inhibition of transcription in Acinetobacter baumannii HUMC1 using pVT784 as reporter plasmid preincubated for 30 mins followed by reporter plasmid addition and measured after 60 mins by Nano-Glo luciferase assay; type: functional
In short: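 Cell-free transcription/translation used A. baumannii HUMC1 extract at 1.2 mg/mL, with extract from 2xYT+P culture after a run-off step and dialysis at pH 8.2. Compound was preincubated with extract for 30 min on ice. Reporter plasmid (0.5 nM) was then added and luminescence read after 60 min at 25 °C. Compounds were tested at 8 to 0.002 mg/L in triplicate. IC50 was fit from no-compound-normalized signal.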

[18] = test system: Acinetobacter baumannii; test: Antibacterial activity against Acinetobacter baumannii HUMC1 harboring FhuE deletion mutant assessed as bacterial growth inhibition incubated for 20 hrs by CLSI based microbroth dilution method; type: functional
In short: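 Microbroth dilution per CLSI in RPMI 1640 + 10% FCS (in place of CAMHB). Compounds as 2-fold serial dilutions; inoculum 5×10^5 CFU/mL of previously described HUMC1-derived mutant strains. Incubated static at 35 °C for 20 h. MIC read visually as lowest concentration preventing visible growth.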

[19] = Drug accumulation in Acinetobacter baumannii HUMC1 cultured in iron-limited RPMI medium supplemented with 10% FCS measured per 5 ml of culture medium at 0.05 uM incubated for 10 mins by LC-MS/MS analysis; type: ADME; in short: as §3

Question: Which Drug uptake [1] does the source give for `CO[C@H]1/C=C/O[C@@]2(C)Oc3c(C)c(O)c4c(c3C2=O)C2=NC3(CCN(CC(C)C)CC3)NC2=C(NC(=O)/C(C)=C\C=C\[C@H](C)[C@H](O)[C@@H](C)[C@@H](O)[C@@H](C)[C@H](OC(C)=O)[C@@H]1C)C4=O` [RIFABUTIN] here?
Answer: The Drug uptake was 0.69 ng.

Question: What about the Drug uptake [2] of the same molecule?
Answer: The Drug uptake was “Active”.

Question: And the Drug uptake [3]?
Answer: Its Drug uptake is “Bld”.

Question: What about the Drug uptake [4] of the same molecule?
Answer: Its Drug uptake is less than 1%.

Question: And the Drug uptake [5]?
Answer: The Drug uptake was 79%.

Question: What about the Drug uptake [6] of the same molecule?
Answer: The Drug uptake was “Active”.

Question: And the Drug uptake [7]?
Answer: The Drug uptake was 0.02 ng.

Question: And the Drug uptake [8]?
Answer: Its Drug uptake is “Active”.

Question: And the Drug uptake [9]?
Answer: The Drug uptake was “Bld”.

Question: What about the Drug uptake [10] of the same molecule?
Answer: Its Drug uptake is 12.44 ng.

Question: What about the MIC [11] of the same molecule?
Answer: The MIC was 0.016 µg/mL (≈ 0.0189 µM).

Question: And the Drug uptake [12]?
Answer: Its Drug uptake is 2.66 ng.

Question: What about the Drug uptake [13] of the same molecule?
Answer: Its Drug uptake is 20%.

Question: What about the 1/MIC [14] of the same molecule?
Answer: Its 1/MIC is 1000 L/mg.

Question: And the Drug uptake [15]?
Answer: Its Drug uptake is “Active”.

Question: And the MIC [16]?
Answer: The MIC was 1 ng/mL (≈ 0.00118 µM).

Question: And the IC50 [17]?
Answer: Its IC50 is 0.07 mg/L (≈ 0.0826 µM).

Question: What about the MIC [18] of the same molecule?
Answer: Its MIC is 0.5 µg/mL (≈ 0.59 µM).

Question: And the Drug uptake [19]?
Answer: Its Drug uptake is 36.08 pmol.
